Activity calls are given as the source filed them. No cut-off for these calls is given here.
Tests used:
Type in all cases: cell-based
[1] = biological target: T1, Antigen-presenting glycoprotein CD1d (Homo sapiens) (UniProt P15813); assay: Induction of CD1D-mediated IFN-gamma production in human iNKT cells expressing CD4 at 25 nM after 18 hrs by ELISA
T1 sequence (whole entry): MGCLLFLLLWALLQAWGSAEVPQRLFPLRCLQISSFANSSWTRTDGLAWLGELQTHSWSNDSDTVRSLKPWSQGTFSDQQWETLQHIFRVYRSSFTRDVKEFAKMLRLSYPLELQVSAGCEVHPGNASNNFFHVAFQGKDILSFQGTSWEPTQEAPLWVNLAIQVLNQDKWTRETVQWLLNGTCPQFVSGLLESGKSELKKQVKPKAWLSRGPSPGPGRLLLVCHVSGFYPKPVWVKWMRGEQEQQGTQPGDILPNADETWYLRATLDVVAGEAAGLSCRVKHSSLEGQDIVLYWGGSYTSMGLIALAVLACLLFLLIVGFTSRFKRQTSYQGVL
Method in brief: (§1)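 CD4⁺ human iNKT clone HDD11 with CD1d-transfected HeLa cells as APC, in RPMI-1640 plus 10% FBS. 2.5 × 10⁴ HeLa cells were pulsed with glycolipid for 18 h at 37 °C, washed, then given fresh glycolipid-free medium with 2.5 × 10⁴ iNKT cells. Supernatants were taken after a further 18 h at 37 °C, and cytokine was measured by capture ELISA.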

[2] = biological target: T1, Antigen-presenting glycoprotein CD1d (Homo sapiens); assay: Induction of CD1D-mediated IL-13 production in human iNKT cells expressing CD4 at 400 nM after 18 hrs by ELISA; method in brief: as §1
[3] = biological target: T1, Antigen-presenting glycoprotein CD1d (Homo sapiens); assay: Induction of CD1D-mediated IL-4 production in human iNKT cells expressing CD4 at 25 nM after 18 hrs by ELISA; method in brief: as §1
[4] = biological target: T1, Antigen-presenting glycoprotein CD1d (Homo sapiens); assay: Induction of CD1D-mediated IL-13 production in human iNKT cells expressing CD4 at 25 nM after 18 hrs by ELISA; method in brief: as §1
[5] = biological target: T1, Antigen-presenting glycoprotein CD1d (Homo sapiens); assay: Induction of CD1D-mediated IFN-gamma production in human iNKT cells expressing CD4 at 25 to 400 nM after 18 hrs by ELISA; method in brief: as §1
[6] = biological target: T1, Antigen-presenting glycoprotein CD1d (Homo sapiens); assay: Induction of CD1D-mediated IL-4 production in human iNKT cells expressing CD4 at 25 to 400 nM after 18 hrs by ELISA; method in brief: as §1
[7] = biological target: T1, Antigen-presenting glycoprotein CD1d (Homo sapiens); assay: Induction of CD1D-mediated IL-13 production in human iNKT cells expressing CD4 at 25 to 400 nM after 18 hrs by ELISA; method in brief: as §1

Structure (SMILES)	Activity [1]	Activity [2]	Activity [3]	Activity [4]	Activity [5]	Activity [6]	Activity [7]
CCCCCCCCCCCCCC[C@H](O)[C@H](O)[C@H](CO[C@H]1O[C@H](CO)[C@H](O)[C@H](O)[C@H]1O)NC(=O)CCCCCc1ccccc1	Active	Active	Active	Active	–	–	–
CCCCCCCCCCCCCCCCCCCCCCCCCC(=O)N[C@@H](CO[C@H]1O[C@H](CO)[C@H](O)[C@H](O)[C@H]1O)[C@H](O)[C@H](O)CCCCCCCCCCCCCC	–	Active	–	–	–	–	–
CCCCCCCCCCCCCCCC[C@H](CO[C@H]1O[C@H](CO)[C@H](O)[C@H](O)[C@H]1O)NC(=O)CCCCCCCCCc1ccccc1	–	Active	–	–	Active	Active	Active
CCCCCCCCCCCCCCCCCCCCCCCCCC(=O)N[C@@H](CO[C@H]1O[C@H](CO)[C@H](O)[C@H](O)[C@H]1O)[C@H](O)[C@@H](O)CCCc1ccccc1	Active	Active	Active	Active	–	–	–

The remaining lines, values ahead:

Activity [1]	Activity [2]	Activity [3]	Activity [4]	Activity [5]	Activity [6]	Activity [7]	Structure (SMILES)
Active	Active	Active	Active	–	–	–	CCCCCCCCCCCCCCCCCCCCCCCCCC(=O)N[C@@H](CO[C@H]1O[C@H](CO)[C@H](O)[C@H](O)[C@H]1O)[C@@H](O)CCCCCCCCCCCCCCC
Active	Active	Active	Active	–	–	–	CCCCCCCCCCCCCCC[C@H](O)[C@H](CO[C@H]1O[C@H](CO)[C@H](O)[C@H](O)[C@H]1O)NC(=O)CCCCCCCCCc1ccccc1
–	Active	–	–	Active	Active	Active	CCCCCCCCCCCCCCCCCCCCCCCCCC(=O)N[C@@H](CO[C@H]1O[C@H](CO)[C@H](O)[C@H](O)[C@H]1O)[C@H](O)[C@H](O)CCCc1ccccc1
Active	Active	Active	Active	–	–	–	CCCCCCCCCCCCCCCCCCCCCCCCCC(=O)N[C@H](CCCCCCCCCCCCCCCC)CO[C@H]1O[C@H](CO)[C@H](O)[C@H](O)[C@H]1O
